Tests used:
[1] = system: HT-29; assay: Antiproliferative activity against human HT-29 cells; format: functional
[2] = Antiproliferative activity against human PC3MLN4 cells; format: functional
[3] = system: NCI-H460; assay: Antitumor activity against human NCI-H460 cells; format: functional, cell-based
[4] = Oral bioavailability in mouse; format: ADME, organism-based; settings: in vivo
[5] = Ratio of AUC in brain to plasma of mouse at 20 mg/kg, po; format: ADME, organism-based; settings: brain and plasma, read-out: Ratio AUC
[6] = Oral bioavailability in mouse at 20 mg/kg; format: ADME, organism-based; settings: in vivo
[7] = biological target: Proto-oncogene tyrosine-protein kinase Src (Mus musculus, UniProt P05480); assay: Inhibition of Src autophosphorylation in mouse GL261 cells; format: cell-based
[8] = biological target: T1, Proto-oncogene tyrosine-protein kinase Src (Homo sapiens, UniProt P12931); assay: Inhibition of Src (unknown origin)
[9] = system: Daoy; assay: Antiproliferative activity against human DaOY cells; format: functional
[10] = system: SK-N-MC; assay: Antiproliferative activity against human SK-N-MC cells; format: functional
[11] = system: SW1088; assay: Antiproliferative activity against human SW1088 cells; format: functional
[12] = system: LN-18; assay: Antiproliferative activity against human LN18 cells; format: functional
[13] = system: SK-N-FI; assay: Antiproliferative activity against human SK-N-FI cells; format: functional
[14] = system: U-87 MG; assay: Antiproliferative activity against human U87 cells; format: functional, U-87MG ATCC
[15] = system: T98G; assay: Antiproliferative activity against human T98G cells; format: functional
[16] = system: U-118-MG; assay: Antiproliferative activity against human U118MG cells; format: functional
[17] = system: U138-MG; assay: Antiproliferative activity against human U138MG cells; format: functional
[18] = Antiproliferative activity against human U373 cells; format: functional, U-373MG ATCC; settings: U373 MG
[19] = Half life in mouse; format: ADME, organism-based; settings: in vivo
[20] = system: GL261; assay: Antitumor activity against mouse GL261 cells implanted in mouse assessed as incidence of long term survival (>100 days) at 30 mg/kg, po qd relative to control; format: functional
[21] = system: GL261 (Mus musculus); assay: Antiproliferative activity against mouse GL261 cells
[22] = biological target: T2, Insulin receptor (Homo sapiens, UniProt P06213); assay: Non-competitive inhibition of human placental insulin receptor expressed in CHO cell membrane assessed as decrease in insulin-stimulated A2 phosphorylation preincubated for 15 mins followed by substrate addition and measured after 15 mins in presence of [gamma-32P]ATP by Dixon plot analysis; format: cell-based
[23] = biological target: T2, Insulin receptor; assay: Inhibition of human placental insulin receptor expressed in CHO cells assessed as decrease in insulin-stimulated [3H]-2-deoxyglucose uptake preincubated for 1 hr; format: cell-based
[24] = system: HT-29; assay: Antiproliferative activity against human HT-29 cells in presence of 1.5% FCS by BrdU incorporation assay; format: functional, cell-based
[25] = system: HT-29; assay: Antiproliferative activity against human HT-29 cells in presence of 0.5% FCS; format: functional, cell-based
[26] = organism: Homo sapiens; assay: Inhibition of SRC 527F mutant (unknown origin) expressed in mouse SYF cells assessed as inhibition of cell growth in presence of 10% FCS; format: cell-based
[27] = organism: Homo sapiens; assay: Inhibition of SRC 527F mutant (unknown origin) expressed in mouse SYF cells assessed as inhibition of cell growth in presence of 2% FCS; format: cell-based
[28] = biological target: T1, Proto-oncogene tyrosine-protein kinase Src; assay: Inhibition of human c-SRC expressed in mouse NIH/3T3 cells assessed as reduction in cell growth; format: cell-based
[29] = biological target: Bcr/Abl fusion protein (Homo sapiens, UniProt P00519); assay: Inhibition of BCR/ABL (unknown origin); format: protein assay
[30] = system: SK-OV-3; assay: Antiproliferative activity against human SKOV3 cells; format: functional
[31] = Antiproliferative activity against human PC3MM2 cells; format: functional
[32] = system: L3.6pl; assay: Antiproliferative activity against human L3.6PL cells; format: functional
[33] = system: MDA-MB-231; assay: Antiproliferative activity against human MDA-MB-231 cells; format: functional
[34] = system: A549; assay: Antiproliferative activity against human A549 cells; format: functional
[35] = system: Huh-7; assay: Antiproliferative activity against human HuH7 cells; format: functional
[36] = system: 769-P; assay: Antiproliferative activity against human 769-P cells; format: functional
[37] = system: K562; assay: Antiproliferative activity against human K562 cells; format: functional
[38] = system: K-562R; assay: Antiproliferative activity against human K562R cells; format: functional
[39] = system: MOLT-4; assay: Antiproliferative activity against human MOLT4 cells; format: functional
[40] = system: CCRF-HSB-2; assay: Antiproliferative activity against human CCRF-HSB2 cells; format: functional
[41] = system: Jurkat; assay: Antiproliferative activity against human Jurkat cells; format: functional
[42] = system: KG-1; assay: Antiproliferative activity against human KG1 cells; format: functional
[43] = system: RPMI-8226; assay: Antiproliferative activity against human RPMI8226 cells; format: functional
[44] = system: RL; assay: Antiproliferative activity against human RL cells; format: functional
[45] = system: NCI-H460; assay: Antiproliferative activity against human H460 cells; format: functional
[46] = system: NCI-H226; assay: Antiproliferative activity against human NCI-H226 cells; format: functional
[47] = system: HCT-116; assay: Antiproliferative activity against human HCT116 cells; format: functional
[48] = system: SW-620; assay: Antiproliferative activity against human SW620 cells; format: functional
[49] = Ratio of AUC in brain to plasma of mouse at 10 mg/kg, po; format: ADME, organism-based; settings: brain and plasma, read-out: Ratio AUC
[50] = Drug uptake in mouse brain at 10 mg/kg, po relative to peripheral drug level; format: ADME, organism-based
In short: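 Mice dosed orally at 10 mg/kg; brain and plasma exposure measured as AUC and expressed as brain-to-plasma AUC ratio.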

[51] = system: MES-SA/Dx5; assay: Antiproliferative activity against human MES-SA/Dx5 cells; format: functional
[52] = system: NCI/ADR-RES; assay: Antiproliferative activity against human NCI/ADR-RES cells; format: functional
[53] = Half life in po dosed mouse; format: ADME, organism-based; settings: in vivo
[54] = Half life in rat; format: ADME; settings: in vivo
[55] = Half life in dog; format: ADME, Canis lupus familiaris; settings: in vivo
[56] = Drug absorption in po dosed rat; format: ADME, organism-based; settings: in vivo, read-out: Drug absorption
[57] = Drug absorption in po dosed dog; format: ADME, organism-based, Canis lupus familiaris; settings: in vivo, read-out: Drug absorption
[58] = Ratio of AUC in tumor to plasma of mouse xenografted with human HT-29 cells at 5 mg/kg, po; format: ADME, organism-based; settings: tumor and plasma, read-out: Ratio AUC
[59] = Cmax in solid tumor patient at 40 mg, po during phase 1 clinical trial; format: ADME, organism-based; design: dose 40 mg, route oral; settings: human, in vivo
In short: (§1)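 Phase 1 trial in late-stage solid tumor patients: continuous twice-daily oral dosing, first in 4-week cycles of 3 weeks on and 1 week off, later without the off week. Plasma PK (Cmax, Tmax, half-life, Vz/F) recorded at each dose level; Cmax given in ng/ml and nM.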

[60] = Tmax in solid tumor patient at 40 mg, po during phase 1 clinical trial; format: ADME, organism-based; settings: human, in vivo
[61] = Half life in solid tumor patient at 40 mg, po during phase 1 clinical trial; format: ADME, organism-based; settings: human, in vivo
[62] = Apparent volume of distribution in solid tumor patient at 40 mg, po during phase 1 clinical trial; format: ADME, organism-based; settings: human, in vivo, read-out: Vz/F; in short: as §1
[63] = Cmax in solid tumor patient at 80 mg, po BID during phase 1 clinical trial; format: ADME, organism-based; design: dose 80 mg, route oral; settings: human, in vivo; in short: as §1
[64] = Cmax in solid tumor patient at 50 mg, po BID measured during first monthly cycle during phase 1 clinical trial; format: ADME, organism-based; design: dose 50 mg, route oral; settings: human, in vivo; in short: as §1
[65] = Cmax in CRPC patient at 40 mg, po BID during phase 2 trial by LC-MS analysis; format: ADME, organism-based; design: dose 40 mg, route oral; settings: human, in vivo
[66] = Cmax in AML patient at 120 mg, po qd; format: ADME, organism-based; design: dose 120 mg, route oral; settings: human, in vivo
In short: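 Phase 1b study in elderly advanced AML patients with repeated once-daily oral dosing; plasma and bone-marrow drug concentrations measured.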

[67] = Half life in AML patient at 120 mg, po qd; format: ADME, organism-based; settings: human, in vivo
[68] = biological target: Tyrosine-protein kinase Lyn (Homo sapiens, UniProt P07948); assay: Inhibition of LYN (unknown origin)
[69] = biological target: BCR/ABL1 (Mus musculus) (UniProt P00520+Q6PAJ1); settings: Homo sapiens
[70] = system: Bcr/Abl fusion protein (Homo sapiens), P00519+P11274 [E255K]
[71] = system: Bcr/Abl fusion protein (Homo sapiens), P00519+P11274 [T315I]; settings: Mus musculus

T1 sequence (P12931 2-536 limits assumed): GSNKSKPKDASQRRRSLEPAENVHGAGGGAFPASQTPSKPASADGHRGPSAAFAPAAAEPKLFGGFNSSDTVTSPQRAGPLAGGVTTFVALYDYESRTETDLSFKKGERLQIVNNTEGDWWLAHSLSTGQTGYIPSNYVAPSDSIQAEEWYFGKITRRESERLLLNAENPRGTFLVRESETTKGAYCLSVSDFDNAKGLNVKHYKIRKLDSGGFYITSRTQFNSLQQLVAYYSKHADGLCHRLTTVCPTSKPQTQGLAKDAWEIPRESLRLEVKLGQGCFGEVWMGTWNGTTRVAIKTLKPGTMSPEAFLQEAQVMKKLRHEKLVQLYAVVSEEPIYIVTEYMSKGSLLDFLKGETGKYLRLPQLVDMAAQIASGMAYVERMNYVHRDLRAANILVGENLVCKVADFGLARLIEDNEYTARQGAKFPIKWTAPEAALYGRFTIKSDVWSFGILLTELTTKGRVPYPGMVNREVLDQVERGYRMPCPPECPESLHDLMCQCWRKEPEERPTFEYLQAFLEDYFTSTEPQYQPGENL
T2 sequence (P06213 28-758 limits assumed): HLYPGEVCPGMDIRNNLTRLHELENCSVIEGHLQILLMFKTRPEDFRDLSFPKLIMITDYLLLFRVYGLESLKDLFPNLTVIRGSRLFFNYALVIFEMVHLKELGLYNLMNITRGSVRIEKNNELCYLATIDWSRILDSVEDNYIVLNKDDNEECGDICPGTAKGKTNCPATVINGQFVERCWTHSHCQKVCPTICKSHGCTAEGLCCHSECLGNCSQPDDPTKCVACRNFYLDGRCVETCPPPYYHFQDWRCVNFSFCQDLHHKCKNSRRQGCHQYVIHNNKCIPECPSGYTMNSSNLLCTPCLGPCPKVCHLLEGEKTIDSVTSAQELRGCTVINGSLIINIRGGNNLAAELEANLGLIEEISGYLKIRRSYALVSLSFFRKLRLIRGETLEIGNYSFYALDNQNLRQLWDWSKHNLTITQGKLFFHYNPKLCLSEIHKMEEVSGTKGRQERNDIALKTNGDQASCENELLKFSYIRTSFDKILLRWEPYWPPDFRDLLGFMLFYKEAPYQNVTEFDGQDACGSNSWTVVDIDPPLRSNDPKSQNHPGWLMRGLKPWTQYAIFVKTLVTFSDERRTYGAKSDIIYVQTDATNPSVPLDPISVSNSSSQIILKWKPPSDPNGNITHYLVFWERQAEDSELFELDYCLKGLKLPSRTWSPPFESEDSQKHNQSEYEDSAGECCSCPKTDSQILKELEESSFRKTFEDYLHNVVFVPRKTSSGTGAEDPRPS
T2 sequence (P06213 763-1382 limits assumed): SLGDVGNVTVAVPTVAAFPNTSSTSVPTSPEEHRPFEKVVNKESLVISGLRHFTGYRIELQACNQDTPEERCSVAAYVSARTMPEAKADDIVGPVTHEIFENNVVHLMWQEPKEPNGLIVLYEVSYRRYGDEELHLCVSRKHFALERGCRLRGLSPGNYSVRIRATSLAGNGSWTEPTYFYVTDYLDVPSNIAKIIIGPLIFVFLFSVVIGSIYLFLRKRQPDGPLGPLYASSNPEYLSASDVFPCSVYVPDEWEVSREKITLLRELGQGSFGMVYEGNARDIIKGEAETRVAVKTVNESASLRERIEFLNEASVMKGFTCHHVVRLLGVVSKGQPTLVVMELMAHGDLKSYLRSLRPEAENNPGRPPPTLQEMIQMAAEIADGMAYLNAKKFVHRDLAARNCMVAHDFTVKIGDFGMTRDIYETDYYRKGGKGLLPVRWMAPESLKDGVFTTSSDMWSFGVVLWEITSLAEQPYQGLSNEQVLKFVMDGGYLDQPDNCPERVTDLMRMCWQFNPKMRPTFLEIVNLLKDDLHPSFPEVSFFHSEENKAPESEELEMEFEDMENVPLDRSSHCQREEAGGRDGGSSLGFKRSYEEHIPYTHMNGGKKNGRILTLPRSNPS
Sequence of Bcr/Abl fusion protein (P00519 whole entry, the tested form may be a part): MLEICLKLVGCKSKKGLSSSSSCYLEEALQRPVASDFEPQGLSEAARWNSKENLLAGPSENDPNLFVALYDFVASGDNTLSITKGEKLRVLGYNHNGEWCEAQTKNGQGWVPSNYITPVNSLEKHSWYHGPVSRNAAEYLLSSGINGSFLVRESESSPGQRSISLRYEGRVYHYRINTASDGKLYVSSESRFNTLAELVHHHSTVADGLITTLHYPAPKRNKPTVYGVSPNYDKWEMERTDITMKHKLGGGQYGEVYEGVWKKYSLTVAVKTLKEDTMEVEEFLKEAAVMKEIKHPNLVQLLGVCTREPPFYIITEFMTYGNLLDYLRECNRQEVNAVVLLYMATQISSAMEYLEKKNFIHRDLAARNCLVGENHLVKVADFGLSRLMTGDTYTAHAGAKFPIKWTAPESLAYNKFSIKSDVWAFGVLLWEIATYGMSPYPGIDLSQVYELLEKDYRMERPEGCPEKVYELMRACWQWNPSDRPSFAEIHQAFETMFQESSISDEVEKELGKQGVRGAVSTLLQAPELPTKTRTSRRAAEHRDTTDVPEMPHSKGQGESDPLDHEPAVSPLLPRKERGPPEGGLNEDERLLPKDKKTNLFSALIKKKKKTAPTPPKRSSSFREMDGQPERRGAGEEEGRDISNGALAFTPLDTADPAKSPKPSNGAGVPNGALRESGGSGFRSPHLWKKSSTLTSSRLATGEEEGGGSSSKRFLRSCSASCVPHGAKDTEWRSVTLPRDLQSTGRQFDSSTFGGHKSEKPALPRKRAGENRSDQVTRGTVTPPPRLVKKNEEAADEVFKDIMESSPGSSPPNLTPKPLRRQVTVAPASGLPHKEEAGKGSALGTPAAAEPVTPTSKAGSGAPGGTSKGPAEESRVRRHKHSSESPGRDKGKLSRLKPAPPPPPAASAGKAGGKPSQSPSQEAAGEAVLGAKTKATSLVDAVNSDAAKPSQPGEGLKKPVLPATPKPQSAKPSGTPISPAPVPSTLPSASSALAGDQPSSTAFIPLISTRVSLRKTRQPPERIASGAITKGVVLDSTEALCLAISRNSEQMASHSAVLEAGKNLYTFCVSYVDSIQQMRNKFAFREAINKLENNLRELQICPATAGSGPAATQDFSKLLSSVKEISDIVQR
Sequence of Bcr/Abl fusion protein (P11274 whole entry, further chain, the tested form may be a part): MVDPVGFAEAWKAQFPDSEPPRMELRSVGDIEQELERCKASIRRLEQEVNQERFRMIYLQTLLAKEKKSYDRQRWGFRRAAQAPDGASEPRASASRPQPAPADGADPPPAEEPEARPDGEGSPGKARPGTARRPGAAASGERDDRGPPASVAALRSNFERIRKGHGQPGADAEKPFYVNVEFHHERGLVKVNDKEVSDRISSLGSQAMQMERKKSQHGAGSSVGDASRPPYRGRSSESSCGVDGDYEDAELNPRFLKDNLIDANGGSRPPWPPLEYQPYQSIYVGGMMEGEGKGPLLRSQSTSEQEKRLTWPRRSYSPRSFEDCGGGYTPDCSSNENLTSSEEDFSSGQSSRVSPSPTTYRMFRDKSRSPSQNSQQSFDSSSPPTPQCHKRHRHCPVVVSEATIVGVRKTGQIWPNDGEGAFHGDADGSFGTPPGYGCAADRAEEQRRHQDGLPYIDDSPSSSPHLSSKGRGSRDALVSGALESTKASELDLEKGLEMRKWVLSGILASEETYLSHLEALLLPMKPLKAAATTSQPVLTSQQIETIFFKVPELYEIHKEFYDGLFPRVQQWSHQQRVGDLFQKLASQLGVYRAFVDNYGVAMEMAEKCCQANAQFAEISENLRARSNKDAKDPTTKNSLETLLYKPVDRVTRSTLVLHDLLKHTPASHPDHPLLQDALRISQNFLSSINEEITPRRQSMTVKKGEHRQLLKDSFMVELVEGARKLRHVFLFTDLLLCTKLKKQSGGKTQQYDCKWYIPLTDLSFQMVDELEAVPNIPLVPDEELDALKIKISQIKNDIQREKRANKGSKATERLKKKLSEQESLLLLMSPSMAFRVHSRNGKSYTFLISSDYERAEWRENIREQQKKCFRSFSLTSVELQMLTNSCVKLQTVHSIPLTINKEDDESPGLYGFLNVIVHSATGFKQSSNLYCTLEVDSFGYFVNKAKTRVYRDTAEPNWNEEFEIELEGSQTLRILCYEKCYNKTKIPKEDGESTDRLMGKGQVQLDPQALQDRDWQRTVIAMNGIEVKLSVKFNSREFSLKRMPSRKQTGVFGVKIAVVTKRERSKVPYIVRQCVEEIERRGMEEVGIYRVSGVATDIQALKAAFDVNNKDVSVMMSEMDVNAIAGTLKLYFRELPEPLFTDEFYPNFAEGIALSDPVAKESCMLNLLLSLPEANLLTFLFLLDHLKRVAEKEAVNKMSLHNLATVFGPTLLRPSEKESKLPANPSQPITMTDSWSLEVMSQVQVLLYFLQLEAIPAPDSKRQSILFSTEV
Sequence of Tyrosine-protein kinase Lyn (P07948 whole entry): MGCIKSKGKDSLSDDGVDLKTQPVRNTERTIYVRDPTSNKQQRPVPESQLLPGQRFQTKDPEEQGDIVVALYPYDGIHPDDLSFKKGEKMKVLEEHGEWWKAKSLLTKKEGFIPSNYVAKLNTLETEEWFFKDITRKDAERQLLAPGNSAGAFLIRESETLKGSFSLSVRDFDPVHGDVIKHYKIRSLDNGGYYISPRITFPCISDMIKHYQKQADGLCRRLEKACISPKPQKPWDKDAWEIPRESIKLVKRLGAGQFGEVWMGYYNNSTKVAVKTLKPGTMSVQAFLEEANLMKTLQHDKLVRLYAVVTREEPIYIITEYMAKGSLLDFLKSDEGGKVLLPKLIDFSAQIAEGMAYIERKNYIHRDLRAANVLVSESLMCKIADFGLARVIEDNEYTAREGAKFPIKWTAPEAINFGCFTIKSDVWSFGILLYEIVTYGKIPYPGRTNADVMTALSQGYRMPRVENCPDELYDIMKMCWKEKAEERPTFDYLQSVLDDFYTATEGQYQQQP

C#CCCCN(CCOc1ccc(-c2ccc(CC(=O)NCc3ccccc3)nc2)cc1)C(=O)c1ccc(C(=O)c2ccccc2)cc1
GI50 [1]: 28 nM | GI50 [2]: 45 nM

O=C(NCc1cccc(F)c1)c1cc2cc(F)ccc2[nH]1
IC50 [3]: 15000 nM

O=C(Cc1ccc(-c2ccc(N3CCOCC3)cc2)cn1)NCc1cccc(F)c1 [KX2-361]
bioavailability [4]: 40% | Kp [5]: 1.16 | bioavailability [6]: 40% | IC50 [7]: 60 nM | IC50 [8]: 67000 nM | GI50 [9]: 16 nM | GI50 [10]: 8 nM | GI50 [11]: 26 nM | GI50 [12]: 2.9 nM | GI50 [13]: 11 nM | GI50 [14]: 76 nM | GI50 [15]: 14 nM | GI50 [16]: 29 nM | GI50 [17]: 51 nM | GI50 [18]: 54 nM | half-life [19]: 2.5 h | Activity [20]: 30% | GI50 [21]: 57 nM

O=P(O)(O)C(O)c1ccc2ccccc2c1 (stereo unspecified)
Ki [22]: 95000 nM | IC50 [23]: 10000 nM

O=C(Cc1ccc(-c2ccc(OCCN3CCOCC3)cc2)cn1)NCc1cccc(F)c1
IC50 [24]: 111 nM | bioavailability [4]: 64%

O=C(Cc1ccc(-c2ccc(OCCN3CCOCC3)cc2)cn1)NCc1ccccc1 [TIRBANIBULIN]
IC50 [24]: 23 nM | bioavailability [4]: 49% | IC50 [25]: 5 nM | GI50 [26]: 123 nM | GI50 [27]: 23 nM | GI50 [28]: 20 nM | GI50 [1]: 25 nM | IC50 [29]: 100 to 200 nM | GI50 [30]: 10 nM | GI50 [31]: 9 nM | GI50 [32]: 25 nM | GI50 [33]: 20 nM | GI50 [34]: 9 nM | GI50 [35]: 9 nM | GI50 [36]: 45 nM | GI50 [37]: 13 nM | GI50 [38]: 0.64 nM | GI50 [39]: 13 nM | GI50 [40]: 12 nM | GI50 [41]: 10 nM | GI50 [42]: 16 nM | GI50 [43]: 40 nM | GI50 [44]: 19 nM | GI90 [45]: 162 nM | GI50 ([45]; Homo sapiens, NCI-H460): 51 nM | GI90 [46]: 490 nM | GI50 ([46]; Homo sapiens, NCI-H226): 98 nM | GI90 [47]: 195 nM | GI50 ([47]; Homo sapiens, HCT-116): 31 nM | GI90 [48]: 903 nM | GI50 ([48]; Homo sapiens, SW-620): 109 nM | Kp [49]: 0.42 | Drug uptake [50]: 42% | IC50 [8]: 46000 nM | GI50 [51]: 34 nM | GI50 [52]: 56 nM | GI50 [2]: 40 nM | half-life [53]: 1 h | half-life [54]: 2 h | half-life [55]: 8 h | Fa [56]: 50 to 90% | Fa [57]: 50 to 90% | Kp [58]: 1.52 | Cmax [59]: 80 ng/mL | Tmax [60]: 1 h | half-life [61]: 4 h | Vd/F [62]: 681 L | Cmax [63]: 273 ng/mL | Cmax [64]: 231 ng/mL | Cmax [65]: 61 ng/mL | Cmax [66]: 218 ng/mL | half-life [67]: 2.2 h | IC50 [68]: 100 to 200 nM | GI50 [69]: 85 nM | GI50 [70]: 80 nM | GI50 [71]: 35 nM
